ChEMBL document CHEMBL1157034, “Synthesis of 1-benzyl-3-(5-hydroxymethyl-2-furyl)selenolo[3,2-c]pyrazole derivatives as new anticancer agents” (Eur J Med Chem, 2010)

Legend:
MDA-MB-231 = experiment: Antitumor activity against human MDA-MB-231 cells after 48 hrs by MTT assay; type: functional; settings: MDA-MB-231, 48 h
KM12 = experiment: Antitumor activity against human KM12 cells after 48 hrs by MTT assay; type: functional; settings: KM12, 48 h
UACC-62 = experiment: Antitumor activity against human UACC62 cells after 48 hrs by MTT assay; type: functional; settings: UACC-62, 48 h
CAKI-1 = experiment: Antitumor activity against human Caki1 cells after 48 hrs by MTT assay; type: functional; settings: CAKI-1, 48 h
A549 = experiment: Antitumor activity against human A549 cells after 48 hrs by MTT assay; type: functional; settings: A549, 48 h
MDA-MB-435 = experiment: Antitumor activity against human MDA-MB-435 cells after 48 hrs by MTT assay; type: functional; settings: MDA-MB-435, 48 h
OVCAR-8 = experiment: Antitumor activity against human OVCAR8 cells after 48 hrs by MTT assay; type: functional; settings: OVCAR-8, 48 h
SF-295 = experiment: Antitumor activity against human SF295 cells after 48 hrs by MTT assay; type: functional; settings: SF-295, 48 h
CCRF-CEM = experiment: Antitumor activity against human CCRF-CEM cells after 48 hrs by MTT assay; type: functional
U-251 = experiment: Antitumor activity against human U251 cells after 48 hrs by MTT assay; type: functional; settings: U-251, 48 h
[1] = Antitumor activity against human MCF7/ADR cells after 48 hrs by MTT assay; type: functional; settings: NCI/ADR-RES
DU-145 = experiment: Antitumor activity against human DU145 cells after 48 hrs by MTT assay; type: functional; settings: DU-145, 48 h
MCF7 = experiment: Antitumor activity against human MCF7 cells after 48 hrs by MTT assay; type: functional; settings: MCF7, 48 h
SK-MEL-5 = experiment: Antitumor activity against human SK-MEL-5 cells after 48 hrs by MTT assay; type: functional; settings: SK-MEL-5, 48 h
UACC-257 = experiment: Antitumor activity against human UACC257 cells after 48 hrs by MTT assay; type: functional; settings: UACC-257, 48 h
UO-31 = experiment: Antitumor activity against human UO31 cells after 48 hrs by MTT assay; type: functional; settings: UO-31, 48 h
SF-539 = experiment: Antitumor activity against human SF539 cells after 48 hrs by MTT assay; type: functional; settings: SF-539, 48 h
ACHN = experiment: Antitumor activity against human ACHN cells after 48 hrs by MTT assay; type: functional, cell-based
[2] = Antitumor activity against human Hs 578T cells after 48 hrs by MTT assay; type: functional
EKVX = experiment: Antitumor activity against human EKVX cells after 48 hrs by MTT assay; type: functional
SN12C = experiment: Antitumor activity against human SN12C cells after 48 hrs by MTT assay; type: functional
NCI-H226 = experiment: Antitumor activity against human NCI-H226 cells after 48 hrs by MTT assay; type: functional, cell-based; settings: NCI-H226, 48 h
Outline: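 Cells grown at 37 °C in humidified 5% CO2, seeded at 1×10^4 cells/well, and allowed to attach for 24 h. They were then exposed to a range of concentrations for 48 h, washed with PBS, and given 1 mg/ml MTT for 2 h. Formazan was dissolved in DMSO and read at 570 nm.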

SK-OV-3 = experiment: Antitumor activity against human SKOV3 cells after 48 hrs by MTT assay; type: functional; settings: SK-OV-3, 48 h
SK-MEL-2 = experiment: Antitumor activity against human SK-MEL-2 cells after 48 hrs by MTT assay; type: functional; settings: SK-MEL-2, 48 h
NCI-H460 = experiment: Antitumor activity against human NCI-H460 cells after 48 hrs by MTT assay; type: functional; settings: NCI-H460, 48 h
[3] = read-out: pLC50 (the source's name) (converted)

Structure (SMILES): OCc1ccc(-c2nn(Cc3ccccc3)c3cc[se]c23)o1
- GI50 (MDA-MB-231): 36.3 µM
- CC50 (MDA-MB-231; [3]): > 100 µM
- TGI (MDA-MB-231; read-out: pTGI): > 100 µM
- GI50 (KM12): 49 µM
- CC50 (KM12; [3]): > 100 µM
- TGI (KM12; read-out: pTGI): > 100 µM
- GI50 (UACC-62): 2.19 µM
- CC50 (UACC-62; [3]): > 100 µM
- TGI (UACC-62; read-out: pTGI (converted)): 55 µM
- CC50 (CAKI-1; [3]): > 100 µM
- TGI (CAKI-1; read-out: pTGI): > 100 µM
- GI50 (A549): 36.3 µM
- CC50 (A549; [3]): > 100 µM
- TGI (A549; read-out: pTGI): > 100 µM
- GI50 (MDA-MB-435): 23.4 µM
- CC50 (MDA-MB-435; [3]): > 100 µM
- TGI (MDA-MB-435; read-out: pTGI (converted)): 75.9 µM
- GI50 (OVCAR-8; read-out: pGI50 (converted)): 55 µM
- CC50 (OVCAR-8; [3]): > 100 µM
- TGI (OVCAR-8; read-out: pTGI): > 100 µM
- GI50 (SF-295): 19.1 µM
- CC50 (SF-295; [3]): > 100 µM
- TGI (SF-295; read-out: pTGI (converted)): 63.1 µM
- GI50 (CCRF-CEM): 24.5 µM
- CC50 (CCRF-CEM; [3]): > 100 µM
- TGI (CCRF-CEM; read-out: pTGI): > 100 µM
- GI50 (U-251): 27.5 µM
- CC50 (U-251; [3]): > 100 µM
- TGI (U-251; read-out: pTGI): > 100 µM
- CC50 [1, 3]: > 100 µM
- TGI ([1]; read-out: pTGI): > 100 µM
- GI50 (DU-145; read-out: pGI50 (converted)): 45.7 µM
- CC50 (DU-145; [3]): > 100 µM
- TGI (DU-145; read-out: pTGI): > 100 µM
- GI50 (MCF7; read-out: pGI50 (converted)): 11.2 µM
- CC50 (MCF7; [3]): > 100 µM
- TGI (MCF7; read-out: pTGI): > 100 µM
- GI50 (SK-MEL-5): 31.6 µM
- CC50 (SK-MEL-5; [3]): > 100 µM
- TGI (SK-MEL-5; read-out: pTGI (converted)): 89.1 µM
- GI50 (UACC-257): 18.2 µM
- CC50 (UACC-257; [3]): > 97.7 µM
- TGI (UACC-257; read-out: pTGI (converted)): 41.7 µM
- GI50 (UO-31; read-out: pGI50 (converted)): 41.7 µM
- CC50 (UO-31; [3]): > 100 µM
- TGI (UO-31; read-out: pTGI): > 100 µM
- GI50 (SF-539): 27.5 µM
- CC50 (SF-539; [3]): > 100 µM
- TGI (SF-539; read-out: pTGI): > 100 µM
- GI50 (ACHN; read-out: pGI50 (converted)): 25.7 µM
- LC50 (ACHN; read-out: pLC50 (converted)): > 100 µM
- TGI (ACHN; read-out: pTGI): < 100 µM
- GI50 [2]: 20 µM
- CC50 [2, 3]: > 100 µM
- TGI ([2]; read-out: pTGI (converted)): 74.1 µM
- GI50 (EKVX): 33.1 µM
- CC50 (EKVX; [3]): > 100 µM
- TGI (EKVX; read-out: pTGI): > 100 µM
- GI50 (SN12C; read-out: pGI50 (converted)): 43.6 µM
- CC50 (SN12C; [3]): > 100 µM
- TGI (SN12C; read-out: pTGI): > 100 µM
- GI50 (NCI-H226): 0.316 µM
- TGI (NCI-H226; read-out: pTGI (converted)): 0.977 µM
- GI50 (SK-OV-3; read-out: pGI50 (converted)): 46.8 µM
- CC50 (SK-OV-3; [3]): > 100 µM
- TGI (SK-OV-3; read-out: pTGI): > 100 µM
- GI50 (SK-MEL-2): 35.5 µM
- CC50 (SK-MEL-2; [3]): > 100 µM
- TGI (SK-MEL-2; read-out: pTGI): > 100 µM
- GI50 (NCI-H460): 28.2 µM
- CC50 (NCI-H460; [3]): > 100 µM
- TGI (NCI-H460; read-out: pTGI): > 100 µM
